From PubChem
CHOP inh = inhibitors of CHOP promoter induction, primary screen, cell-based, unfolded protein response, luciferase reporter. 3.8% of 220,000 active. AID 2732, 2010. CHO-K1 CHOP-promoter luciferase, tunicamycin-induced, 15-18 h. inhibition, % at 10 µM;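 active = compounds that reduced the stress-induced luciferase reporter signal by more than about 70% of percent inhibition, limit read from the data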
MDM2 E3 inh = MDM2-luciferase reporter signal enhancers, primary screen, MDM2 E3 ligase inhibitor project, cell-based, luminescence, 1536-well; E3 ubiquitin-protein ligase Mdm2 (Homo sapiens), Q00987; cell-based MDM2 ubiquitination luciferase reporter, 2 h; 0 = plate control, 100 = twice control, blank-subtracted; signal enhancement, % at 5 µM; 0.11% of 210,000 active; AID 1230, 2008;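 active = signal enhancement of 30% or more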;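 also: luminescence tracks abundance of the self-degrading MDM2-luciferase fusion protein; higher signal means inhibition of MDM2 E3 ligase activity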
Target sequence (Q00987 whole entry, looked up, the tested form may be a part): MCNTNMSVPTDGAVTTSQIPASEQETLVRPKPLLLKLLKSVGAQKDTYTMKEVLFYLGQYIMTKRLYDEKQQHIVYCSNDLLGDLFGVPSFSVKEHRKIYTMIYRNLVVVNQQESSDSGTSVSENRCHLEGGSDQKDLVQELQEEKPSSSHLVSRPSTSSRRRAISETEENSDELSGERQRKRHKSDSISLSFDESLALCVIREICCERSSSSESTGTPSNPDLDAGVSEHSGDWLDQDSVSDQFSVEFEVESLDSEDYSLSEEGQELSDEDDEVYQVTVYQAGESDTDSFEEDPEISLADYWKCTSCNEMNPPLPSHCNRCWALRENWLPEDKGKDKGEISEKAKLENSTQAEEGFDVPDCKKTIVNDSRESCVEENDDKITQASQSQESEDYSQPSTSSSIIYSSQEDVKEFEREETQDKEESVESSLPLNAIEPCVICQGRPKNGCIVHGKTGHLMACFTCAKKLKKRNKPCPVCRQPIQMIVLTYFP
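Buffer or medium: Cells held in DMEM | Assay system: Stable mammalian line carrying autodegrading MDM2–luciferase fusion reporter | Quantity: 2000 cells/well | Times: 4 h settle plus 2 h compound, 37 °C | Doses: One concentration, 5 µM, with 0.2% DMSO | Technique: Luminescence with SteadyLite reagent, 15 min at room temperature | Benchmarks: Plate controls and plate blanks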
Hsp70 activator = Hsp70 transcriptional activators, primary screen, cell-based, HeLa, Hsp70 promoter luciferase, luminescence, 10 µM; activation, % at 10 µM; AID 1203, 2008; HeLa Hsp70 promoter luciferase reporter; scaled: vehicle 0, proteasome-inhibitor control 100%; 0.04% of 200,000 active;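 active = activation above the mean across all tested compounds plus 3 SD, cutoff set per campaign, cut at about 5.5% in these data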
S1P3 antagonist = S1P3 receptor antagonists, primary screen, cell-based; CHO S1P3 NFAT-BLA reporter, FRET fluorescence, antagonist mode; inhibition, % at 4.98 µM; 0.27% of 170,000 active; Sphingosine 1-phosphate receptor 3 (Homo sapiens), Q99500; AID 485, 2006;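 active = inhibition above the plate cutoff, the mean inhibition of test wells on that plate plus 3 SD, cut at about 28% in these data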;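 also: cells challenged with S1P at its EC80 of 0.8 µM; blue over green emission ratio from cleaved BLA substrate after 4 h stimulation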
Of the large screens only hits and unclear results are named; the others gave an inactive call. This is a sample that favours compounds with a hit; in the whole collection about 4% have one here.

CCc1ccc(NC(=O)c2ccc(F)c(S(=O)(=O)N(CC)c3ccccc3)c2)cc1	CHOP inh 77.3
CCOC(=O)C1CCN(CC(O)COc2ccc(C(C)(C)CC)cc2)CC1 (stereo unspecified)	CHOP inh 92.6 (no result: S1P3 antagonist)
COc1cccc(Nc2ncccc2C(=O)Nc2ccccc2)c1	CHOP inh 85.0 (no result: S1P3 antagonist)
Cc1ccc2nc(Cl)c(/C=N/NC(=O)[C@H]3C[C@@H]3c3ccccc3)cc2c1	CHOP inh 74
CC(=O)N1c2c(cc(Br)cc2S(=O)(=O)NCc2cccnc2)CC1C (stereo unspecified)	none (no result: S1P3 antagonist)
CCCCN(C(=O)c1ccc(S(=O)(=O)N(C)C)cc1)c1ccccc1	none (no result: MDM2 E3 inh, Hsp70 activator)
Cc1ccc(NC(=O)CCC2CC(C)(C)OC2=O)cc1 (stereo unspecified)	MDM2 E3 inh 31
Cn1nnnc1SCc1csc(C2C(C#N)=C(N)OC3=C2C(=O)CCC3)c1 (stereo unspecified)	none
CCOC(=O)c1cc(CC)sc1NC(=O)Cc1ccsc1	CHOP inh 75
Cc1ccc(-n2nnnc2SCC(=O)Nc2nc(-c3ccc(F)cc3)cs2)cc1C	none (no result: S1P3 antagonist)
CCOC(=O)c1c(NC(=O)COc2cccc3c2CCN(Cc2ccc(F)cc2)C3=O)sc2c1CCC2	none
CC(C)c1cccc(C(C)C)c1NC(=O)c1ccc(OCC(=O)NCc2ccccc2)cc1	CHOP inh 94.3
CN(C)C(=O)c1nc2ccccc2s1	none
COCCn1c(=NC(=O)c2ccc(S(=O)(=O)N3CCCc4ccccc43)cc2)sc2cc(S(C)(=O)=O)ccc21	MDM2 E3 inh 42
CCSc1nnc(NC(=O)c2cc(C)oc2C)s1	CHOP inh 77.9
O=C(Nc1nnc(-c2ccccc2Cl)s1)C1CCN(S(=O)(=O)c2ccc(Cl)cc2)CC1	none
CSc1ccccc1NC(=O)COc1ccc(Cl)cc1	CHOP inh 77
O=C(CSc1nc2ccccc2c(=O)n1Cc1ccco1)NCc1ccccc1	S1P3 antagonist 76 (no result: CHOP inh, MDM2 E3 inh)
Cc1ccc(C(=O)OCC(=O)c2cc(C)n(CC3CCCO3)c2C)cc1 (stereo unspecified)	none
O=C(Nc1nnc(COc2ccccc2)s1)C1CCN(S(=O)(=O)c2ccc(Cl)cc2)CC1	CHOP inh 80 (no result: S1P3 antagonist)
COc1ccc(OC)c(C(=O)c2coc3ccc(O)cc23)c1	none
Cc1ccccc1NCc1nnc2n1CCCCC2	none
COc1ccc(S(=O)(=O)N2CCOCC2)cc1NC(=O)CN1CCC(Cc2ccccc2)CC1	none
C[C@H](CO)NC(=O)[C@H](C)[C@H]1C[C@]1(C)[C@H](NC(=O)OCc1ccccc1)c1ccccc1	none (no result: MDM2 E3 inh)
O=S(=O)(c1ccccc1)n1ccc2cccnc21	none (no result: S1P3 antagonist)
c1ccc2c(c1)OCC(c1nnc3sc(-c4ccc5c(c4)OCO5)nn13)O2 (stereo unspecified)	CHOP inh 85.6
C=CCn1c(O)c(N=Nc2nc3ccccc3c(=O)n2-c2ccccc2)c2ccccc21	none
O=C(c1cccs1)N1N=C(c2ccccc2)CC1c1ccccc1 (stereo unspecified)	CHOP inh 78 (no result: S1P3 antagonist)
COc1ccc(/C=N/Nc2snc(SC)c2C#N)cc1OC	CHOP inh 76 (no result: S1P3 antagonist)
CC1=C/C(=N\OS(=O)(=O)c2ccccc2)C(C(C)C)=CC1=O	none
COc1ccc(NC(C)c2cc(Cl)ccc2O)cc1 (stereo unspecified)	S1P3 antagonist 63.3
CCN(CCNC(=O)C1CCN(Cc2nc(-c3ccc(Cl)cc3)oc2C)CC1)c1ccccc1	CHOP inh 85
Cc1ccc(C)c(N=Nc2ccc(O)c3ncccc23)c1	CHOP inh 103
Cc1nn(-c2nc3ccccc3[nH]2)c(=O)c2ccccc12	CHOP inh 98
CCS(=O)(=O)N1CCC(C(=O)Nc2cccc(C(C)=O)c2)CC1	CHOP inh 73
CC(=O)N1c2ccc3ccccc3c2C2C=CCC2C1c1ccc(Br)cc1 (stereo unspecified)	none
CCOC(=O)C(=CNc1cc(C)ccc1[N+](=O)[O-])C(=O)OCC	none (no result: Hsp70 activator)
CCCCSc1nnc(CNC(=O)C23CC4CC(CC(C4)C2)C3)n1Cc1ccccc1	CHOP inh 85.4
Clc1ccccc1C1CC(c2ccccc2)Nc2ncnn21 (stereo unspecified)	CHOP inh 92.2
COC(=O)c1cc(N2C(=O)C3C(C2=O)C2(C)C=CC3(C)O2)ccc1Cl (stereo unspecified)	CHOP inh 75
O=C1OC(c2ccco2)=N/C1=C\c1ccc(-c2cccc(C(F)(F)F)c2)o1	none
COc1ccc2cc(-c3cc(C(=O)OCC(=O)NC4CCS(=O)(=O)C4)c4ccccc4n3)ccc2c1 (stereo unspecified)	none
C=CCOc1c(Br)cc(/C=N/NC(=O)Cc2ccc(C(F)(F)F)cc2[N+](=O)[O-])cc1OC	none
CC1Nc2nc(NC(=O)C(C)(C)C)[nH]c(=O)c2N(C)C1C (stereo unspecified)	none
Cc1ccc(N2C(=O)N(CC(=O)Nc3ccc(C)cc3C)C(=O)C2C)cc1 (stereo unspecified)	none
COc1cc2nc(-c3ccccc3)nc(N3CCCC3)c2cc1OC	CHOP inh 82.0 (no result: S1P3 antagonist)
O=C(C1=NN(c2ccccc2)C2C(=O)N(c3cccc(Cl)c3)C(=O)C12)c1ccccc1 (stereo unspecified)	S1P3 antagonist 28 (no result: MDM2 E3 inh)
CCOC(=O)c1cc2c(ccn2C)n1CC(=O)N1CCCC(C)C1 (stereo unspecified)	none (no result: S1P3 antagonist)
CCOC(=O)C1=C(C)N=C2c3ccccc3C(=O)C2C1c1ccc(Cl)cc1 (stereo unspecified)	CHOP inh 88 (no result: S1P3 antagonist)
O=C(CN(Cc1ccco1)C(=O)c1ccc(Cl)cc1)Nc1ccc(Cl)c(Cl)c1	CHOP inh 93
CC1CC2(CCCCC2)N2C(=O)C(=O)c3cccc1c32 (stereo unspecified)	CHOP inh 75.4 (no result: S1P3 antagonist)
Cc1ccc(NC(=O)Cn2c(=O)n(CCCCC(=O)NCc3ccco3)c(=O)c3ccccc32)cc1	none
COc1ccc(C)cc1NC(=O)C1CC(=O)OC12CCCCC2 (stereo unspecified)	none
Cc1nnc(NC(=O)CSc2nc3ccccc3o2)s1	none (no result: S1P3 antagonist)
COc1cc(-c2nnc(COc3ccc(Cl)cc3C)o2)cc(OC)c1OC	CHOP inh 71.6 (no result: S1P3 antagonist)
CCOC(=O)c1cc2c(ccn2C)n1CC(=O)N1CCC(Cc2ccccc2)CC1	CHOP inh 71.1
CCN1CCN(c2ncnc3c2cnn3-c2ccccc2)CC1	S1P3 antagonist 90
CCOC(=O)c1c(C)[nH]c(C(=O)C(C)OC(=O)c2cccc(OCc3c(C)noc3C)c2)c1C (stereo unspecified)	CHOP inh 80
CCc1ccc(N(CC)C(=O)c2ccc3c(Cl)c4c(nc3c2)CCC4)cc1	CHOP inh 87 (no result: MDM2 E3 inh)
N#Cc1c(C(F)(F)F)cc(C2CC2)[nH]c1=O	S1P3 antagonist 61.5
C(=N\Nc1nc2ccccc2[nH]1)/c1cccc2cccnc12	CHOP inh 88 (no result: Hsp70 activator)
CCc1cccc(C)c1NC(=S)N(CCN(C)C)Cc1cccs1	none
Cc1cc(C(=O)COC(=O)c2cccnc2Cl)c(C)n1CC1CCCO1 (stereo unspecified)	CHOP inh 79.8
CCOc1ccccc1/C=C(\C#N)C(=O)Nc1cccc(C(=O)O)c1	none (no result: MDM2 E3 inh, Hsp70 activator)
O=S(=O)(Nc1ccc2oc(-c3ccccc3)nc2c1)c1ccccc1	none (no result: CHOP inh)
